{"data": "Results of several laboratories", "target": "Glycogen synthase kinase-3 beta (GSK3B, Homo sapiens, UniProt P49841)", "note": "Lines come from different studies, so protocols differ."}
{"SMILES": "CC(C)(O)[C@H]1CC[C@H](Nc2ccc3ncc(-c4cccc(C(F)(F)F)c4)n3n2)CC1", "effect on": "enzyme activity", "mode": "inhibitor", "concentration": "1 µM", "endpoint": "remaining activity", "result": "81.6%"}
{"SMILES": "CN(C)C1CCN(CC#Cc2nn(C3CCCC3)c3nc(NCc4ccccc4)ncc23)C1 (stereo not drawn)", "effect on": "enzyme activity", "mode": "inhibitor", "method": "FRET", "concentration": "10 µM", "endpoint": "inhibition", "result": "7%"}
{"SMILES": "COc1cc(/C=C/C(=O)CC(=O)/C=C/c2ccc(O)c(OC)c2)ccc1O", "effect on": "enzyme activity", "mode": "inhibitor", "concentration": "1 µM", "endpoint": "activity vs control", "result": "105%"}
{"SMILES": "O=c1c2ccccc2[nH]c(=S)n1CCN1CCC(=C(c2ccc(F)cc2)c2ccc(F)cc2)CC1", "effect on": "enzyme activity", "mode": "inhibitor", "concentration": "0.5 µM", "endpoint": "remaining activity", "result": "112%"}
{"SMILES": "CC(C)(C)c1nc2c(s1)c1nc(N)ncc1c1ccc(NS(=O)(=O)c3c(F)cccc3F)c(F)c12", "effect on": "enzyme activity", "mode": "inhibitor", "method": "radiometric", "concentration": "1 µM", "endpoint": "remaining activity", "result": "91%"}
{"SMILES": "O=C(O)c1cc(-c2ccc(F)cc2F)ccc1O", "effect on": "enzyme activity", "mode": "inhibitor", "method": "ADP detection", "concentration": "100 µM", "endpoint": "inhibition", "result": "38.6%"}
{"SMILES": "FC(F)c1nc2ccccc2n1-c1nc(N2CCOCC2)nc(N2CCOCC2)n1", "effect on": "enzyme activity", "mode": "inhibitor", "concentration": "10 µM", "endpoint": "remaining activity", "result": "79%"}
{"SMILES": "CC1CCc2c(N3CCC(O)CC3)c(F)cc3c(=O)c(C(=O)O)cn1c23 (stereo not drawn)", "effect on": "enzyme activity", "mode": "inhibitor", "method": "ADP detection", "concentration": "100 µM", "endpoint": "inhibition", "result": "46.1%"}
{"SMILES": "CN1CCN(c2cnc3c(C4CCN(C(=O)c5ccc(OC(F)(F)F)cc5N)CC4)ncnc3c2)CC1", "effect on": "cell-free assay", "method": "competition with immobilised ligand", "concentration": "1 µM", "endpoint": "remaining binding", "result": "100%"}
{"SMILES": "FC(F)(F)Oc1cccc(-c2cnc3ccc(-c4ccncc4)nn23)c1", "effect on": "enzyme activity", "mode": "inhibitor", "method": "radiometric", "concentration": "5 µM", "endpoint": "activity vs control", "result": "98%"}
{"SMILES": "COc1cc(-c2coc3cc(O)c(OC)c(O)c3c2=O)cc(O)c1OC", "effect on": "enzyme activity", "mode": "inhibitor", "method": "ADP detection", "concentration": "100 µM", "endpoint": "inhibition", "result": "29%"}
{"SMILES": "CC(C)c1ccc(NC(=O)c2cccs2)c(-c2nc3ccccc3[nH]c2=O)c1", "effect on": "enzyme activity", "mode": "inhibitor", "concentration": "1 µM", "endpoint": "activity vs control", "result": "128%"}
{"SMILES": "Nc1nc(Nc2ccc(S(N)(=O)=O)cc2)nn1C(=O)c1c(F)cccc1F", "effect on": "cell-free assay", "concentration": "0.5 µM", "endpoint": "remaining signal", "result": "22%"}
{"SMILES": "O=C(Nc1cnn(-c2csc(C(=O)NC3COC3)c2)c1)Nc1c(F)cccc1Cl", "effect on": "enzyme activity", "mode": "inhibitor", "concentration": "5 µM", "endpoint": "remaining activity", "result": "95.7%"}
{"SMILES": "Cn1cc(Cl)c2c(Oc3c(F)cc(Nc4cc(Cl)nc(N)n4)cc3F)ccnc21", "effect on": "cell-free assay", "method": "competition with immobilised ligand", "concentration": "0.1 µM", "endpoint": "remaining binding", "result": "90%"}
{"SMILES": "Cc1ccc(NC(=O)c2ccc(C)c(C(F)(F)F)c2)cc1C#Cc1nn(C2CCC(O)CC2)c2ncnc(N)c12 (stereo not drawn)", "effect on": "cell-free assay", "concentration": "10 µM", "endpoint": "remaining signal", "result": "26%"}
{"SMILES": "CCC(=O)N[C@@H]1CC[C@H](C(=O)N(C)c2ccc(-c3nc4ccccc4o3)cc2)C1", "effect on": "cell-free assay", "method": "competition with immobilised ligand", "concentration": "1 µM", "endpoint": "remaining binding", "result": "96%"}
{"SMILES": "O=C1NC(=O)c2cc(Nc3ccc(F)cc3)c(Nc3ccc(F)cc3)cc21", "effect on": "cell-free assay", "concentration": "0.5 µM", "endpoint": "remaining signal", "result": "89.2%"}
{"SMILES": "CS(=O)(=O)c1cc(C2(NC(=O)c3cncc4c3cnn4-c3ccc(F)cc3)CC2)ccn1", "effect on": "cell-free assay", "method": "competition with immobilised ligand", "concentration": "1 µM", "endpoint": "remaining binding", "result": "85%"}
{"SMILES": "O=c1cc(-c2cccc3c2Sc2ccccc2S3)oc(N2CCOCC2)c1", "effect on": "enzyme activity", "mode": "inhibitor", "concentration": "0.5 µM", "endpoint": "remaining activity", "result": "98.7%"}
{"SMILES": "C[C@@H]1CN(c2cc(-c3nn(C)c4ccc(OC5(C)CC5)cc34)ncn2)C[C@H](C)O1", "effect on": "cell-free assay", "method": "competition with immobilised ligand", "concentration": "1 µM", "endpoint": "remaining binding", "result": "91%"}
{"SMILES": "CCN(CC)CCNC(=O)c1c(C)[nH]c(/C=C2\\C(=O)Nc3ccc(Cl)cc32)c1C", "effect on": "enzyme activity", "mode": "inhibitor", "concentration": "0.5 µM", "endpoint": "remaining activity", "result": "93.1%"}
{"SMILES": "Oc1cc2c(cc1O)C1c3ccc(O)c(O)c3OCC1(O)C2 (stereo not drawn)", "effect on": "enzyme activity", "mode": "inhibitor", "method": "ADP detection", "concentration": "100 µM", "endpoint": "inhibition", "result": "50.5%"}
{"SMILES": "C[C@@H]1CN(c2cc(-c3n[nH]c4ccc(OC5(C)CC5)cc34)ncn2)C[C@H](C)O1", "effect on": "cell-free assay", "method": "competition with immobilised ligand", "concentration": "0.1 µM", "endpoint": "remaining binding", "result": "90%"}
{"SMILES": "N#C[C@@H]1C[C@@H]2C[C@@H]2N1C(=O)[C@@H](N)C12CC3CC(CC(O)(C3)C1)C2", "effect on": "enzyme activity", "mode": "inhibitor", "method": "ADP detection", "concentration": "100 µM", "endpoint": "inhibition", "result": "8.2%"}
{"SMILES": "CNC(=O)c1cc(Oc2ccc(NC(=O)Nc3ccc(Cl)c(C(F)(F)F)c3)cc2)ccn1", "effect on": "cell-free assay", "concentration": "0.5 µM", "endpoint": "remaining signal", "result": "101%"}
{"SMILES": "COc1cc(Nc2cnc(C#N)c(O[C@H](C)CN(C)C)n2)ncc1-c1cnn(C)c1", "effect on": "enzyme activity", "mode": "inhibitor", "method": "radiometric", "concentration": "1 µM", "endpoint": "remaining activity", "result": "90%"}
{"SMILES": "Nc1cccc(-c2cc3c(Oc4cccc(O)c4)ncnc3[nH]2)c1", "effect on": "cell-free assay", "concentration": "0.5 µM", "endpoint": "remaining signal", "result": "48.1%"}
{"SMILES": "Cc1ccc(C(=O)NCc2ccsc2)cc1C#Cc1cn(C(C)C)c2ncnc(N)c12", "effect on": "enzyme activity", "mode": "inhibitor", "concentration": "1 µM", "endpoint": "activity vs control", "result": "102%"}
{"SMILES": "Cc1ncc([N+](=O)[O-])n1CCO", "effect on": "enzyme activity", "mode": "inhibitor", "method": "ADP detection", "concentration": "100 µM", "endpoint": "inhibition", "result": "32.8%"}
{"SMILES": "COc1ccc(COc2ccc(Cc3cnc(N)nc3N)cc2OC)cc1", "effect on": "cell-free assay", "concentration": "0.5 µM", "endpoint": "remaining signal", "result": "97.8%"}
{"SMILES": "Cc1cnc(NC2CCOCC2)nc1-n1cnc(C(=O)NC(CN)c2cc(F)cc(Cl)c2)c1 (stereo not drawn)", "effect on": "enzyme activity", "mode": "inhibitor", "method": "radiometric", "concentration": "1 µM", "endpoint": "remaining activity", "result": "7%"}
{"SMILES": "CCCOc1ccc([C@H]2[C@H](C(=O)O)[C@@H](c3ccc4c(c3)OCO4)CN2CC(=O)Nc2c(CC)cccc2CC)cc1", "effect on": "cell-free assay", "method": "competition with immobilised ligand", "concentration": "1 µM", "endpoint": "remaining binding", "result": "73%"}
{"SMILES": "COc1cc2c(cc1OC)-c1c(oc3c4c(ccc3c1=O)OC(C)(C)C=C4)CO2", "effect on": "enzyme activity", "mode": "inhibitor", "method": "ADP detection", "concentration": "100 µM", "endpoint": "inhibition", "result": "10.4%"}
{"SMILES": "COc1cccc(CNC(=O)c2nc3scc(COCc4ccc(C(=O)O)cc4)c3c(=O)[nH]2)c1", "effect on": "cell-free assay", "method": "competition with immobilised ligand", "concentration": "1 µM", "endpoint": "remaining binding", "result": "62.6%"}
{"SMILES": "Fc1ccc([C@@H]2CCNC[C@H]2COc2ccc3c(c2)OCO3)cc1", "effect on": "enzyme activity", "mode": "inhibitor", "method": "ADP detection", "concentration": "100 µM", "endpoint": "inhibition", "result": "0.9%"}
